This is an account of results in ChEMBL document CHEMBL1275335, “Design and synthesis of 2-arylbenzimidazoles and evaluation of their inhibitory effect against Chlamydia pneumoniae” (J Med Chem, 2010).

Activity calls are given as the source filed them. No cut-off for these calls is given here.

In general, inhibition refers to the percentage by which the read-out fell short of the control.

One data set concerns Chlamydia pneumoniae. In words: Antibacterial activity against Chlamydia pneumoniae CWL029 infected in human HL cells assessed as inhibition of bacterial growth at 10 uM after 72 hrs by TR-FIA method. In kind it is functional. The method in brief: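 HL cells were seeded at 6×10^4/well in RPMI 1640 with 7.5% FBS, 2 mM glutamine and gentamicin, then infected 24 h later with CWL-029 at MOI 0.2 plus 0.5 μg/mL cycloheximide and centrifuged 1 h. Compounds were added in six replicates for 72 h at 37 C. After methanol fixation, wells were labelled with europium-conjugated chlamydial antibody (100 ng/mL, 30 min, 37 C) and read by time-resolved fluorescence; rifampicin 0.012 μM served as control.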

For a further data set, the system named is Escherichia coli. The data set is described as follows: Antibacterial activity against Escherichia coli ATCC 25922 assessed as inhibition of bacterial growth at 50 uM after 18 hrs by photometric method. In kind it is functional, organism-based. The method in brief: (§1)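 Bacteria were dispensed with 0.01% resazurin and compound, reaching a final 50 μM; ampicillin 25 μM was the control. After 18 h at 37 C, resazurin was read photometrically at 600 nm.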

Data set [1] can be described thus: Cytotoxicity against human HL cells assessed as cell viability at 10 uM after 72 hrs by celltiter-glo analysis. It is filed as cell-based. The conditions noted are these: read-out: Activity. The method in brief: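 After 72 h, viability was measured as intracellular ATP by CellTiter-Glo luminescence after partial medium replacement. Results are expressed as a percentage of cells given DMSO-adjusted medium.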
For orientation: Cellular ATP, detected with luciferase, serves as a proxy for viable cell number.

The next data set deals with Staphylococcus aureus. The data set is described as follows: Antibacterial activity against Staphylococcus aureus ATCC 25923 assessed as inhibition of bacterial growth at 50 uM after 18 hrs by photometric method. In kind it is functional. The method in brief:
as §1

As to `O=C(Nc1cccc(-c2nc3ccccc3[nH]2)c1)c1cccc(F)c1`, the inhibition at 10 µM in the data set with Chlamydia pneumoniae turned out to be 58%. For the same compound, the “growth inhibition (GI)” value in the data set on Escherichia coli and in the data set with Staphylococcus aureus was “inactive” each time. Further, the viability at 72 h, 10 µM in data set [1] is 101%.
With `O=C(Nc1cccc(-c2nc3ccccc3[nH]2)c1)c1cccc(Cl)c1`, in the data set with Chlamydia pneumoniae, the inhibition at 10 µM was determined as 94%. In addition, the “growth inhibition (GI)” value in the data set on Escherichia coli and in the data set on Staphylococcus aureus was “inactive” each time. For the same compound, in data set [1], the viability at 72 h, 10 µM came out at 106%.
Take `O=C(Nc1cccc(-c2nc3ccccc3[nH]2)c1)c1ccoc1`: the inhibition at 10 µM with Chlamydia pneumoniae turned out to be 78%. For the same compound, the “growth inhibition (GI)” value with Escherichia coli and with Staphylococcus aureus was “inactive” throughout. Moreover, the viability at 72 h, 10 µM in data set [1] stood at 101%.
In the case of `O=S(=O)(Nc1cccc(-c2nc3ccccc3[nH]2)c1)c1ccccc1`, the inhibition at 10 µM in the data set on Chlamydia pneumoniae amounted to 0%. Besides, the “growth inhibition (GI)” value in the data set with Escherichia coli and with Staphylococcus aureus was “inactive” in each case. Also, the viability at 72 h, 10 µM in data set [1] was determined as 77%.
In the case of `CC(C)(C)C(=O)Nc1cccc(-c2nc3ccccc3[nH]2)c1`, the inhibition at 10 µM with Chlamydia pneumoniae amounted to 0%. Also, the “growth inhibition (GI)” value in the data set on Escherichia coli and in the data set on Staphylococcus aureus was “inactive” in each case. In data set [1], the viability at 72 h, 10 µM is 98%.
Regarding `O=C(Nc1cccc(-c2nc3ccccc3o2)c1)c1cccs1`, the inhibition at 10 µM in the data set with Chlamydia pneumoniae came to 61%. Also, in data set [1], the viability at 72 h, 10 µM turned out to be 94%.
For the compound `O=C(Nc1cccc(-c2ncc[nH]2)c1)c1cccs1`, in the data set with Chlamydia pneumoniae, the inhibition at 10 µM was determined as 0%. The viability at 72 h, 10 µM in data set [1] was found to be 115%.
Consider `CC(=O)Nc1cccc(-c2nc3ccccc3[nH]2)c1`, for which, in the data set on Chlamydia pneumoniae, the inhibition at 10 µM is 0%. In addition, the “growth inhibition (GI)” value in the data set on Escherichia coli and in the data set on Staphylococcus aureus was “inactive” in each case. Further, the viability at 72 h, 10 µM in data set [1] worked out at 100%.
Consider `O=C(Nc1cccc(-c2ncc[nH]2)c1)c1ccsc1`, for which the inhibition at 10 µM in the data set with Chlamydia pneumoniae was 0%. In addition, in data set [1], the viability at 72 h, 10 µM came out at 133%.
Regarding `COc1ccccc1C(=O)Nc1cccc(-c2nc3ccccc3[nH]2)c1`, the inhibition at 10 µM in the data set on Chlamydia pneumoniae worked out at 0%. Also, the “growth inhibition (GI)” value with Escherichia coli and with Staphylococcus aureus was “inactive” each time. The viability at 72 h, 10 µM in data set [1] was 107%.
Turning to `O=C(Cc1cccs1)Nc1cccc(-c2nc3ccccc3[nH]2)c1`, in the data set on Chlamydia pneumoniae, the inhibition at 10 µM is 70%. The “growth inhibition (GI)” value in the data set with Escherichia coli and with Staphylococcus aureus was “inactive” each time. Also, the viability at 72 h, 10 µM in data set [1] came out at 107%.
Regarding `O=C(Nc1ccc(-c2nc3ccccc3[nH]2)cc1)c1cccs1`, in the data set on Chlamydia pneumoniae, the inhibition at 10 µM is 0%. The “growth inhibition (GI)” value in the data set on Escherichia coli and with Staphylococcus aureus was “inactive” throughout. Further, the viability at 72 h, 10 µM in data set [1] came out at 96%.
With `Cn1c(-c2cccc(NC(=O)c3cccs3)c2)nc2ccccc21`, in the data set with Chlamydia pneumoniae, the inhibition at 10 µM stood at 0%. For the same compound, the “growth inhibition (GI)” value with Escherichia coli and in the data set on Staphylococcus aureus was “inactive” throughout. In addition, the viability at 72 h, 10 µM in data set [1] was 102%.
For the compound `COc1ccc(-c2nc3ccccc3[nH]2)cc1NC(=O)c1cccs1`, the inhibition at 10 µM in the data set with Chlamydia pneumoniae was determined as 52%. For the same compound, the “growth inhibition (GI)” value with Escherichia coli and in the data set on Staphylococcus aureus was “inactive” throughout. In addition, the viability at 72 h, 10 µM in data set [1] is 101%.
For `O=C(Nc1cccc(-c2nc3ccccc3[nH]2)c1)c1ccco1`, the inhibition at 10 µM with Chlamydia pneumoniae amounted to 45%. For the same compound, the “growth inhibition (GI)” value in the data set with Escherichia coli and with Staphylococcus aureus was “inactive” in each case. The viability at 72 h, 10 µM in data set [1] is 98%.
With `COc1cccc(C(=O)Nc2cccc(-c3nc4ccccc4[nH]3)c2)c1`, in the data set on Chlamydia pneumoniae, the inhibition at 10 µM stood at 98%. Further, the “growth inhibition (GI)” value with Escherichia coli and in the data set with Staphylococcus aureus was “inactive” throughout. Also, the viability at 72 h, 10 µM in data set [1] was determined as 97%.
For the compound `O=C(Nc1cccc(-c2nc3ccccc3[nH]2)c1)c1ccccc1C(F)(F)F`, the inhibition at 10 µM with Chlamydia pneumoniae came out at 96%. Besides, the “growth inhibition (GI)” value in the data set on Escherichia coli and with Staphylococcus aureus was “inactive” throughout. Further, in data set [1], the viability at 72 h, 10 µM came to 80%.
